Screens from PubChem BioAssay.
MC4R antagonist = human MC4R antagonism in cAMP assay | P32245 | MC4R-expressing cells, MTII-stimulated cAMP, LANCE TR-FRET | inhibition, % at 6.5 µM | 360,000 compounds, 0.48% hits | AID 540295;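 active = inhibition above its plate's cutoff, the mean of tested wells on that plate plus 3 SD, cut at about 29% in these data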
Target sequence (P32245 whole entry, looked up): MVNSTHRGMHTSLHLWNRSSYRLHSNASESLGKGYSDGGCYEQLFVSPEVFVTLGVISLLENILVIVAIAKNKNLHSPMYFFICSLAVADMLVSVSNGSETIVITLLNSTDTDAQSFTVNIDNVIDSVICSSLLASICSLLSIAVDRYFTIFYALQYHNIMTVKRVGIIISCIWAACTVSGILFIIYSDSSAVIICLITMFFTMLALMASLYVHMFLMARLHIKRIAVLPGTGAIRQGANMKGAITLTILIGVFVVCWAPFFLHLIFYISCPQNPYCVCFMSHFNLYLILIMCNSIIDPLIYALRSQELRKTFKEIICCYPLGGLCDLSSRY
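Test system: U2OS cells stably expressing human melanocortin 4 receptor (MC4R); also added: Melanotan II challenge; compound: 6.5 µM single dose; timing: 30-min compound preincubation, 1-h Melanotan II challenge, 1-h detection, room temperature; signal: Eu-cAMP/anti-cAMP TR-FRET, emission 671 nm; repeats: one well per compound, no replicates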
HTR5A ag ctr = HTR5A agonism, opioid heterodimer counter-screen; P47898; HTR5A agonist assay, luminescence, cell-based; activation, % at 9.3 µM; 340,000 compounds, 0.61% hits; AID 504692; in the data active = activation mostly above about 9.5%, no sharp cut-off; inactive = mostly below about 7.6%
Target sequence (P47898 whole entry, looked up): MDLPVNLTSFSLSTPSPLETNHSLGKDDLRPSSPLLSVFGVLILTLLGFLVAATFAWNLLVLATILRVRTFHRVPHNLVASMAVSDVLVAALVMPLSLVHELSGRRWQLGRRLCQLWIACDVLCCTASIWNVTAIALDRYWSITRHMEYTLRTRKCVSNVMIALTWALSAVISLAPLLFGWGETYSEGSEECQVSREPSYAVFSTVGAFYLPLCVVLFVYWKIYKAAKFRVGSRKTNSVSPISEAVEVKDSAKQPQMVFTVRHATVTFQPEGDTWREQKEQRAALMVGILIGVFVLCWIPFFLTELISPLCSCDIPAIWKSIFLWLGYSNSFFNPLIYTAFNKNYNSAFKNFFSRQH
HTR5A inv ctr = inverse agonist of human HTR5A in OPRM1-OPRD1 counter-screen; HTR5A cell line, luminescence, inverse agonism; inhibition, % at 9.3 µM; 340,000 compounds, 0.083% hits; in the data active = inhibition mostly above about 23%, no sharp cut-off; inactive = mostly below about 18%
MOR-DOR inv ag = inverse agonist of human OPRM1-OPRD1 heterodimerization; P35372+P41143; AID 504357; inhibition, % at 9.3 µM; cell-based MOR-DOR heterodimer luminescence, inverse agonism; 340,000 compounds, 0.21% hits; in the data active = inhibition above about 22%, passing the limit was not always enough
MOR-DOR ag = OPRM1-OPRD1 heterodimerization agonism; 340,000 compounds, 0.3% hits; AID 504326; P35372+P41143; cells, luminescence; activation, % at 9.3 µM; in the data active = activation above about 18%
MC4R barr agon = human MC4R agonism via beta-arrestin; 360,000 compounds, 0.98% hits; U2OS MC4R beta-arrestin complementation, luminescence; percent of melanotan II response, DMSO zero; activation, % at 8.9 µM;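 active = activation above a per-plate cutoff, the mean activation of sample wells on that plate plus 3 SD, cut at about 8% in these data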
cAMP nonselect = nonselective cAMP signaling inhibitor, MC4R antagonist counter-screen; shares compounds with MC4R antagonist; parental U2OS, forskolin cAMP, LANCE TR-FRET; inhibition, % at 6.5 µM; 1,600 compounds, 26% hits; AID 602193;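 active = mean inhibition over triplicates above the low-control well mean plus 3 SD, set per campaign, cut at about 13% in these data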;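 also: signal is single emission at 671 nm which falls as cellular cAMP rises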
MC4R antag conf = human MC4R cAMP antagonism confirmation. 1,600 compounds, 27% hits. inhibition, % at 6.5 µM. MC4R-expressing cells, MTII-stimulated cAMP, TR-FRET. shares compounds with MC4R antagonist; in the data active = inhibition above about 29%
Each line names hits and unclear results; the compound was inactive in the other large screens (follow-up assays come after a bar, where shown). Most compounds without a hit are left out; they make up all but 2.4% or so of the library.

COCCCNC(=O)CN1C(=O)CSc2ncccc21	none
NS(=O)(=O)c1ccc(NC(=S)NC(=O)c2ccc3c(c2)OCO3)cc1	none
Cc1cccc(-n2c(O)c(C=Nc3ccccc3O)c3ccccc3c2=O)n1	none
COc1ccccc1CNCc1cc(OC)c(OC)c(OC)c1	MC4R antagonist 30 | cAMP nonselect inactive | MC4R antag conf inactive
CCCCN(C(=O)CN1CCOCC1)c1c(N)n(CC(C)C)c(=O)[nH]c1=O	none
O=S(=O)(NC1c2cccc3cccc(c23)C1Sc1ncccn1)c1ccccc1 (stereo unspecified)	none
COC(=O)c1ccccc1NC(=O)CNC(=O)c1ccc(OC)c(OC)c1	MC4R antagonist 31.0 | cAMP nonselect inactive | MC4R antag conf inactive
CCOc1ccccc1OCC(=O)Oc1ccc(C)c(C)c1	MC4R antagonist 29 | cAMP nonselect inactive | MC4R antag conf inactive
CCc1ccc(NC(=O)C(=O)NCCN2CCN(S(=O)(=O)c3ccccc3)CC2)cc1	MC4R antagonist 32 | cAMP nonselect inactive | MC4R antag conf inactive
Cc1c(Br)c([N+](=O)[O-])nn1CC(=O)Nc1ccc2nc3n(c(=O)c2c1)CCCC3	none
CCOCCCNC(=O)c1cc2c(s1)-c1ccccc1SC2	none
Cc1cc(C(=O)COc2cc(F)ccc2[N+](=O)[O-])c(C)n1CC1CCCO1 (stereo unspecified)	MC4R antagonist 33 | cAMP nonselect inactive | MC4R antag conf inactive
C[C@@H]1CN([C@H](C)CO)C(=O)c2cc(NC(=O)Nc3ccc(C(F)(F)F)cc3)ccc2O[C@H]1CN(C)Cc1ccc(Cl)c(Cl)c1	none
COc1ccc(CSCC(=O)N/N=C/c2ccc(OCC(=O)N3CCCCC3)cc2)cc1	none
C/C(=N\Nc1ncc(Cl)cc1Cl)c1ccc(C#N)cc1	none
Clc1ccc(OCCCCCN2CCCC2)c(Br)c1	MC4R antagonist 30 | cAMP nonselect inactive | MC4R antag conf inactive
Cc1ccc(-c2cnc3n2CCCCC3)cc1	MC4R antagonist 33 | cAMP nonselect inactive | MC4R antag conf inactive
CCCCC(CC)CN=C(N)NC(N)=NCCCCCCN=C(N)NC(N)=NCC(CC)CCCC (stereo unspecified)	MC4R antagonist 68.9 | cAMP nonselect 54.9 | MC4R antag conf 89.7
CCOc1ccc(CCNC(=O)CCS(=O)(=O)c2ccc(Br)cc2)cc1OCC	MC4R antagonist 29 | cAMP nonselect inactive | MC4R antag conf inactive
CC(C)c1ccc(-n2ccnc2SCC(=O)O)cc1	none
CC(NS(=O)(=O)c1c(N)n(C)c(=O)n(C)c1=O)c1ccccc1 (stereo unspecified)	none
COCCNc1nc(Oc2ccc(NC(C)=O)cc2)c2sc(-c3ccccc3)cc2n1	MC4R antagonist 47 (no result: HTR5A ag ctr, HTR5A inv ctr, MOR-DOR inv ag, MOR-DOR ag) | cAMP nonselect inactive | MC4R antag conf inactive
O=C(O)CNS(=O)(=O)c1ccc(C2CCCCC2)cc1	MC4R antagonist 32 | cAMP nonselect inactive | MC4R antag conf inactive
CCC(OC(=O)CNS(=O)(=O)c1ccccc1)C(=O)c1ccccc1 (stereo unspecified)	MC4R antagonist 37 | cAMP nonselect 17 | MC4R antag conf 31
O=C(c1ccc(S(=O)(=O)N2CCCCC2)cc1)N(c1ccccn1)C1CCCCC1	MC4R antagonist 32 | cAMP nonselect inactive | MC4R antag conf inactive
CCOC(=O)C1=C(COC(=O)CNS(=O)(=O)c2ccc(C)c(C)c2)NC(=O)NC1C (stereo unspecified)	MC4R antagonist 30 (no result: HTR5A ag ctr, HTR5A inv ctr, MOR-DOR inv ag, MOR-DOR ag) | cAMP nonselect inactive | MC4R antag conf inactive
COc1cc(C(=O)OC2CCOC2=O)cc(Cl)c1OC (stereo unspecified)	MC4R antagonist 30 | cAMP nonselect 16 | MC4R antag conf 30
CCOC(=O)N1CCN(C(=O)CSc2nc3c([nH]c4ccccc43)c(=O)n2CC)CC1	none
Cc1onc(-c2c(F)cccc2Cl)c1C(=O)Nc1nnc(C(F)(F)F)s1	MC4R antagonist 48 | cAMP nonselect 36 | MC4R antag conf 74
COc1ccccc1N=NNc1ccccc1OC	none (no result: HTR5A ag ctr, HTR5A inv ctr, MOR-DOR inv ag, MOR-DOR ag)
Cc1cc(S(=O)(=O)c2ccc(Cl)cc2)nc(S(=O)(=O)c2ccc(Cl)cc2)c1C#N	MC4R antagonist 39 (no result: HTR5A ag ctr, HTR5A inv ctr, MOR-DOR inv ag, MOR-DOR ag) | cAMP nonselect 29 | MC4R antag conf inactive
CCCn1c(NCc2ccco2)nc2c1c(=O)n(C)c(=O)n2C	none
CC(C)(C)c1ccc(OCCSc2nc3ccccc3n2CC(=O)O)cc1	MC4R antagonist 34 | cAMP nonselect inactive | MC4R antag conf inactive
COc1cc(/C=C2\C(=N)N3N=C(S(C)(=O)=O)SC3=NC2=O)ccc1OCCOc1ccccc1C	none
O=C(/C=C/c1cccc(Cl)c1)NCc1cccs1	none
CC1CCCC(NC(=O)CSc2ccc(F)cc2)C1C (stereo unspecified)	MC4R antagonist 32.2 | cAMP nonselect inactive | MC4R antag conf inactive
COc1ccc(NC(=O)N2CCN(c3nc4ccccc4n3C(C)C)CC2)cc1	MC4R antagonist 30.2 | cAMP nonselect inactive | MC4R antag conf inactive
O=C(CSc1ccccn1)N1CCNC1=O	none
Cc1ccc(-c2nc(CS(=O)(=O)CC(=O)Nc3cc(F)ccc3F)c(C)o2)cc1	none
CC1=NNC(=O)/C1=C\c1cn(-c2ccccc2)nc1-c1ccccc1	MC4R antagonist 51 | cAMP nonselect 26 | MC4R antag conf 57
COc1ccc(C2=NN(CN3C(=O)C(=O)c4ccccc43)C(c3ccc(Br)cc3)C2)cc1 (stereo unspecified)	none
Cc1sc2ncnc(Sc3ccccc3C(=O)O)c2c1C	MC4R antagonist 97 | cAMP nonselect 50 | MC4R antag conf 87
CCc1ccc(C(C(=O)NCc2ccc(F)cc2)N(C(=O)c2csnn2)C2CC2)cc1 (stereo unspecified)	MC4R antagonist 29 | cAMP nonselect inactive | MC4R antag conf inactive
CCCNC(=O)c1cc(C2CCCCN2C(=O)c2ccc(NC(C)=O)cc2)on1 (stereo unspecified)	none (no result: HTR5A ag ctr, HTR5A inv ctr, MOR-DOR inv ag, MOR-DOR ag)
CCCNC(=O)Nc1cccc(NC(C)=O)c1	none
O=S(=O)(/C(=C\c1ccc(C(F)(F)F)cc1)c1nc2ccccc2[nH]1)c1ccccc1	MC4R antagonist 33 | cAMP nonselect inactive | MC4R antag conf 35
Cc1ccc(NC(=O)c2cc(S(=O)(=O)c3ccccc3)ccc2Cl)cc1	none
CC1Cc2ccccc2N1C(=O)COC(=O)c1ccccc1NCCO (stereo unspecified)	none
CCn1c(C)nc2cc(C(=O)N/N=C/c3ccccc3C)ccc21	none
